Experimental data taken from article PMC10825549 (JID Innovations, 2023).
“And” between values parts separate entries of the source, which are not always exact repeats. Equal entries are not always repeated. “Also recorded” adds a separate entry of the source.

How the values were obtained:
[1] = target: Aurora A (Homo sapiens, UniProt O14965); experiment: IC50 for kinases of potential cross-over; format: biochemical
[2] = target: Jak1 (Homo sapiens, UniProt P23458); experiment: Inhibition of catalytic domain activity, Jak1; format: biochemical
Method in brief: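 Z′-LYTE biochemical kinase assay run by the vendor per manufacturer's protocol. Each kinase plate carried 0%/100% phosphorylation and 0%/100% inhibition controls. Development-reaction and compound-fluorescence interference controls at each compound concentration. n = 1 per kinase.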

[3] = Metabolic stability in liver microsomes; format: in vitro ADME; conditions: monkey
Method in brief: (§1)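 Test compound from 1 mM DMSO solution preincubated 5 min with dog, human, monkey, rat or minipig liver microsomes. NADPH (10 mM) then added. Reactions stopped at 0, 5, 15 and 30 min with 0.05% formic acid in acetonitrile containing loperamide internal standard. Supernatants analysed by LC-MS/MS; n = 1 per microsome species.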

[4] = system: minipig; experiment: 7-day minipig study: dermal tolerability; format: in vivo; conditions: 2% solution applied to the skin for 7 consecutive days
Method in brief: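 Each minipig (1 male, 1 female) received topical test compound and matching placebo formulations once daily on designated skin areas. Animals were checked daily for clinical signs. Application sites were scored for dermal irritation by a modified Draize procedure.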

[5] = system: participants with atopic dermatitis; experiment: Phase 2a study ATI-1777-AD-201: safety; format: in vivo, human
Method in brief: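 Adults with moderate/severe AD applied 2% solution or vehicle twice daily for 4 weeks. TEAEs: onset on/after first dose and before last dose […], counted once per preferred term and system organ class. Also assessed serious AEs, labs, vital signs, physical exams, 12-lead ECG. Full analysis set; safety reviewed every 4 weeks.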

[6] = target: CYP2C8 (Homo sapiens, UniProt P10632); experiment: Cytochrome P450 phenotyping; format: in vitro ADME; conditions: recombinant human CYP2C8; with NADPH; 60 minutes; n = 1
Method in brief: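 Recombinant human CYPs prepared at CYP1A2 200 nM, CYP2B6/2C8 250 nM, CYP2C9 100 nM, CYP2D6 50 nM. Test compound added as 2 μM DMSO dosing solution on ice. Plate prewarmed, then 8 mM NADPH solution or blank buffer added. Incubation 60 min (1A2, 2B6, 2C8) or 30 min (2C9, 2D6). Stopped with acetonitrile plus internal standard; supernatant by LC-MS/MS; n = 1.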

[7] = target: TXK (Homo sapiens, UniProt P42681); experiment: IC50 for kinases of potential cross-over; format: biochemical
[8] = 7-day minipig study: plasma pharmacokinetics; format: in vivo
[9] = system: Jak2/2; experiment: Inhibition of GM-CSF-induced STAT phosphorylation in PBMCs; format: cell-based, human
Method in brief: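 Ficoll-isolated human PBMCs, cryopreserved, thawed into RPMI/10% heat-inactivated FBS assay medium, 200,000 cells/well. Serially diluted test compound (final 20 μM to 2 × 10−6 μM) or 0.1% DMSO vehicle preincubated 1 h at 37 °C. Cytokine then added for 5–10 min, followed by 30 min shaking at 4 °C and lysis. Phospho-STAT5/STAT4 by MSD immunoassay, phospho-STAT1 by ELISA. IC50 reported as mean ± SD.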

[10] = Metabolic stability in liver microsomes; format: in vitro ADME; conditions: human
Method in brief: as §1

[11] = Metabolic stability in liver microsomes; format: in vitro ADME; conditions: mouse
[12] = Metabolic stability in liver microsomes; format: in vitro ADME; conditions: rat
Method in brief: as §1

[13] = TEAE, full analysis set, n = 23
[14] = male, plasma, topical, 160 mg/day

Chain of Jak1 (P23458 875-1153 limits assumed): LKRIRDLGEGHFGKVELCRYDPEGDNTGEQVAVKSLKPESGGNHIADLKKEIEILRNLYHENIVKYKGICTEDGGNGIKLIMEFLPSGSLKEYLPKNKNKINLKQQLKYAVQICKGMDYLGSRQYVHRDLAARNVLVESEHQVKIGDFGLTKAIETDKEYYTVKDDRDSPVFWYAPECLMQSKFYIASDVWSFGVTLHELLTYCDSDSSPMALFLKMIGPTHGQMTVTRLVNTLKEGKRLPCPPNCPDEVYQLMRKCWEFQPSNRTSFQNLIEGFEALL
Chain of Aurora A (O14965 whole entry, the tested form may be a part): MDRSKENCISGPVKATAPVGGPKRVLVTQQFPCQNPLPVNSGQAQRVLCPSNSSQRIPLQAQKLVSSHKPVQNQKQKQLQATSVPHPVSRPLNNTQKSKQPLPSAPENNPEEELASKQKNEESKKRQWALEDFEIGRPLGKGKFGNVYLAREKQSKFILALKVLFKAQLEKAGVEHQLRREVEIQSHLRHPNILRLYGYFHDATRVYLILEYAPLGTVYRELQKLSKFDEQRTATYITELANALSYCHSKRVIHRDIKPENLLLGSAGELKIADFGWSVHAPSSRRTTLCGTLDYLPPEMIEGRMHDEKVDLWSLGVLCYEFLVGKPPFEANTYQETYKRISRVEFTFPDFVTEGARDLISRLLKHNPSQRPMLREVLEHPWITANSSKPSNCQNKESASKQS
Chain of TXK (P42681 whole entry): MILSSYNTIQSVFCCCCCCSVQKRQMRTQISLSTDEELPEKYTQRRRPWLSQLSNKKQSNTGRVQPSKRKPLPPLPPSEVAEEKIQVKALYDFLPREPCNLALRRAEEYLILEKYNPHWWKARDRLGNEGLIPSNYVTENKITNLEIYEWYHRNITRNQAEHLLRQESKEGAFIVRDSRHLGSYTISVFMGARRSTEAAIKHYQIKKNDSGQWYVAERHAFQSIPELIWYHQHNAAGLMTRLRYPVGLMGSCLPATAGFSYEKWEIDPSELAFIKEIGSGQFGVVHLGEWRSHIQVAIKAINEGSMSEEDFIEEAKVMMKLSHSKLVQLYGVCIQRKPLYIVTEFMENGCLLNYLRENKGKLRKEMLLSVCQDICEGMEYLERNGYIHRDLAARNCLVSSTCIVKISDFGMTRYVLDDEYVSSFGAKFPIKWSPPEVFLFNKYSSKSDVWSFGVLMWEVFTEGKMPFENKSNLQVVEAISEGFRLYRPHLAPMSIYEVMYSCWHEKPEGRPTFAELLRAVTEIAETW
Chain of CYP2C8 (P10632 whole entry): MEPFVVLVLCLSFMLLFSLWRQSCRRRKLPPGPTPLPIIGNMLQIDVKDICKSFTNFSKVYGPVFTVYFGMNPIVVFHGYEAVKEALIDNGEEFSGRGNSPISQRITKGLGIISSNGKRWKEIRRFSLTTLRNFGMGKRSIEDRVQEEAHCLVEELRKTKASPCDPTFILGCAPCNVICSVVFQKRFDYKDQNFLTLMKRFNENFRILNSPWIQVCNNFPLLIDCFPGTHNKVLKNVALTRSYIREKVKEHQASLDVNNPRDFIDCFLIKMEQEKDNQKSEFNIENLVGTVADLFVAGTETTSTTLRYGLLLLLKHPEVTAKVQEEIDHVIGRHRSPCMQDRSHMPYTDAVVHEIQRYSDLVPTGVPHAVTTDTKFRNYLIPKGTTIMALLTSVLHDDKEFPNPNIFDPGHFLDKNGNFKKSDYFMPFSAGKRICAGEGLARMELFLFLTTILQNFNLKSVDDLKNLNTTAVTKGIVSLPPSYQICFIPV

CCOC(=O)c1cnc2[nH]ccc2c1N[C@@H]1CCCN(C(=O)CC#N)C1 [ATI-1777, ethyl (R)-4-((1-(2-cyanoacetyl)piperidin-3-yl)amino)-1H-pyrrolo[2,3-b]pyridine-5-carboxylate]
IC50 [1]: 641 nM
Fold Selectivity ([1]; Aurora A vs Jak1 (= 1)): 427 fold
IC50 [2]: 1.5 nM
Fold Selectivity ([2]; Jak1 reference line of Table 2): 1 fold
CLint scaled [3]: 939 mL/min/kg
microsomal CLint [3]: 264 µL/min/mg
half-life ([3]; T1/2, Study 1, n = 1): 2.16 min
half-life ([3]; T1/2, Study 2, n = 1): 5 min
clinical observations and clinical pathology parameters [4]: no adverse clinical observations or changes in clinical pathology parameters
deaths, serious adverse events, TEAEs of special interest ([5]; 2% topical solution twice daily, 4 weeks): No deaths or serious adverse events were reported; also recorded: No deaths or treatment-emergent AEs (TEAEs) of special interest; also recorded: No deaths or serious AEs were reported
AEs reported, proportion of participants ([5]; 2% topical solution twice daily, 4 weeks, n = 23): 39.1%
Acrochordon, Number of Events ([5]; TEAE, PT, n = 23): 1
Acrochordon, Number of Subjects ([5]; TEAE, PT, n = 23): 1 (4.3) n (%)
Amylase increased, Number of Events ([5]; TEAE, PT, n = 23): 1
Amylase increased, Number of Subjects ([5]; TEAE, PT, n = 23): 1 (4.3) n (%)
Application site irritation, Number of Events ([5]; TEAE, PT, n = 23): 0
Application site irritation, Number of Subjects ([5]; TEAE, PT, n = 23): 0 n (%)
Application site pruritus, Number of Events ([5]; TEAE, PT, n = 23): 1
Application site pruritus, Number of Subjects ([5]; TEAE, PT, n = 23): 1 (4.3) n (%)
Atrial fibrillation, Number of Events ([5]; TEAE, PT, n = 23): 1
Atrial fibrillation, Number of Subjects ([5]; TEAE, PT, n = 23): 1 (4.3) n (%)
Blood CPK increased, Number of Events ([5]; TEAE, PT, n = 23): 2
Blood CPK increased, Number of Subjects ([5]; TEAE, PT, n = 23): 2 n (%) and 2 (8.7) n (%)
COVID-19, Number of Events ([5]; TEAE, PT, n = 23): 0
COVID-19, Number of Subjects ([5]; TEAE, PT, n = 23): 0 n (%)
Candida infection, Number of Events ([5]; TEAE, PT, n = 23): 1
Candida infection, Number of Subjects ([5]; TEAE, PT, n = 23): 1 (4.3) n (%)
Dizziness, Number of Events ([5]; TEAE, PT, n = 23): 1
Dizziness, Number of Subjects ([5]; TEAE, PT, n = 23): 1 (4.3) n (%)
Folliculitis, Number of Events ([5]; TEAE, PT, n = 23): 1
Folliculitis, Number of Subjects ([5]; TEAE, PT, n = 23): 1 (4.3) n (%)
Food poisoning, Number of Events ([5]; TEAE, PT, n = 23): 1
Food poisoning, Number of Subjects ([5]; TEAE, PT, n = 23): 1 (4.3) n (%)
Headache, Number of Events ([5]; TEAE, PT, n = 23): 2
Headache, Number of Subjects ([5]; TEAE, PT, n = 23): 2 n (%) and 2 (8.7) n (%)
Lipase increased, Number of Events ([5]; TEAE, PT, n = 23): 1
Lipase increased, Number of Subjects ([5]; TEAE, PT, n = 23): 1 (4.3)1 n (%)
Oropharyngeal pain, Number of Events ([5]; TEAE, PT, n = 23): 0
Oropharyngeal pain, Number of Subjects ([5]; TEAE, PT, n = 23): 0 n (%)
Pharyngitis streptococcal, Number of Events ([5]; TEAE, PT, n = 23): 0
Pharyngitis streptococcal, Number of Subjects ([5]; TEAE, PT, n = 23): 0 n (%)
Rash, Number of Events ([5]; TEAE, PT, n = 23): 0
Rash, Number of Subjects ([5]; TEAE, PT, n = 23): 0 n (%)
SARS-CoV-2 test positive, Number of Events ([5]; TEAE, PT, n = 23): 0
SARS-CoV-2 test positive, Number of Subjects ([5]; TEAE, PT, n = 23): 0 n (%)
Sinus congestion, Number of Events ([5]; TEAE, PT, n = 23): 0
Sinus congestion, Number of Subjects ([5]; TEAE, PT, n = 23): 0 n (%)
Skin fragility, Number of Events ([5]; TEAE, PT, n = 23): 0
Skin fragility, Number of Subjects ([5]; TEAE, PT, n = 23): 0 n (%)
Somnolence, Number of Events ([5]; TEAE, PT, n = 23): 0
Somnolence, Number of Subjects ([5]; TEAE, PT, n = 23): 0 n (%)
Tinea infection, Number of Events ([5]; TEAE, PT, n = 23): 1
Tinea infection, Number of Subjects ([5]; TEAE, PT, n = 23): 1 (4.3) n (%)
Transaminases increased, Number of Events ([5]; TEAE, PT, n = 23): 1
Transaminases increased, Number of Subjects ([5]; TEAE, PT, n = 23): 1 (4.3) n (%)
Urinary tract infection, Number of Events ([5]; TEAE, PT, n = 23): 1
Urinary tract infection, Number of Subjects ([5]; TEAE, PT, n = 23): 1 n (%) and 1 (4.3) n (%)
Cardiac disorders, Number of Events ([5]; TEAE, SOC, n = 23): 1
Cardiac disorders, Number of Subjects ([5]; TEAE, SOC, n = 23): 1 (4.3) n (%)
Gastrointestinal disorders, Number of Events ([5]; TEAE, SOC, n = 23): 1
Gastrointestinal disorders, Number of Subjects ([5]; TEAE, SOC, n = 23): 1 (4.3) n (%)
General disorders and administration site conditions, Number of Events ([5]; TEAE, SOC, n = 23): 1
General disorders and administration site conditions, Number of Subjects ([5]; TEAE, SOC, n = 23): 1 (4.3) n (%)
Infections and infestations, Number of Events ([5]; TEAE, SOC, n = 23): 4
Infections and infestations, Number of Subjects ([5]; TEAE, SOC, n = 23): 3 (13.0) n (%)
Investigations, Number of Events ([5]; TEAE, SOC, n = 23): 5
Investigations, Number of Subjects ([5]; TEAE, SOC, n = 23): 3 (13.0) n (%)
Neoplasms benign, malignant, and unspecified (including cysts and polyps), Number of Events ([5]; TEAE, SOC, n = 23): 1
Neoplasms benign, malignant, and unspecified (including cysts and polyps), Number of Subjects ([5]; TEAE, SOC, n = 23): 1 (4.3) n (%)
Nervous system disorders, Number of Events ([5]; TEAE, SOC, n = 23): 3
Nervous system disorders, Number of Subjects ([5]; TEAE, SOC, n = 23): 3 (13.0) n (%)
Respiratory, thoracic, and mediastinal disorders, Number of Events ([5]; TEAE, SOC, n = 23): 0
Respiratory, thoracic, and mediastinal disorders, Number of Subjects ([5]; TEAE, SOC, n = 23): 0 n (%)
Skin and subcutaneous tissue disorders, Number of Events ([5]; TEAE, SOC, n = 23): 0
Skin and subcutaneous tissue disorders, Number of Subjects ([5]; TEAE, SOC, n = 23): 0 n (%)
Any AE, Number of Events [5, 13]: 16
Any AE, Number of Subjects [5, 13]: 9 (39.1) n (%)
participants who discontinued study participation owing to TEAEs ([5]; n = 23): No participants
TEAE related to study treatment ([5]; one related TEAE in the group): mild application site pruritus
Percentage Remaining [6]: 41.2%
IC50 [7]: 351 nM
Fold Selectivity ([7]; TXK vs Jak1 (= 1)): 234 fold
systemic exposure ([8]; 2% solution, 7 consecutive days, LLOQ = 0.5 ng/ml, at most time points): unquantifiable
concentration at 0 h [8, 14]: 0 ng/mL
concentration at 1 h [8, 14]: 0 ng/mL
concentration at 2 h [8, 14]: 0.387 ng/mL
concentration at 4 h [8, 14]: 0.221 ng/mL
concentration at 8 h [8, 14]: 0.391 ng/mL
concentration at 12 h [8, 14]: 0 ng/mL
concentration at 24 h [8, 14]: 0 ng/mL
Fold Jak1/3 ([9]; GM-CSF, Jak2/2 vs Jak1/3): 41.8 fold
IC50 ([9]; Homo sapiens, PBMC, read-out: IC50 Mean ± SD): 794 ± 121 nM
CLint scaled [10]: 200 mL/min/kg
microsomal CLint [10]: 74 µL/min/mg
half-life ([10]; T1/2, Study 1, n = 1): 8.71 min
half-life ([10]; T1/2, Study 2, n = 1): 19 min
CLint scaled [11]: 3280 mL/min/kg
half-life [11]: 1.66 min
CLint scaled [12]: 370 mL/min/kg
microsomal CLint [12]: 52 µL/min/mg
half-life ([12]; T1/2, Study 1, n = 1): 6.7 min
half-life ([12]; T1/2, Study 2, n = 1): 27 min
